According to ChEMBL document CHEMBL2163334, “Discovery of highly potent and selective pan-Aurora kinase inhibitors with enhanced in vivo antitumor therapeutic index” (J Med Chem, 2012):
Values belong to the molecule of their own block, whether it stands above or below them. The source made the active and inactive calls. The rule behind the calls is not given here.

What was measured:
[1] = Protein binding in plasma; format: ADME, cell-free; details: read-out: PPB
Aurora kinase A [2] = molecular target: T1, Aurora kinase A (Homo sapiens, UniProt O14965); experiment: Binding affinity to Aurora kinase A catalytic domain by competition binding assay
T1 sequence (O14965 whole entry): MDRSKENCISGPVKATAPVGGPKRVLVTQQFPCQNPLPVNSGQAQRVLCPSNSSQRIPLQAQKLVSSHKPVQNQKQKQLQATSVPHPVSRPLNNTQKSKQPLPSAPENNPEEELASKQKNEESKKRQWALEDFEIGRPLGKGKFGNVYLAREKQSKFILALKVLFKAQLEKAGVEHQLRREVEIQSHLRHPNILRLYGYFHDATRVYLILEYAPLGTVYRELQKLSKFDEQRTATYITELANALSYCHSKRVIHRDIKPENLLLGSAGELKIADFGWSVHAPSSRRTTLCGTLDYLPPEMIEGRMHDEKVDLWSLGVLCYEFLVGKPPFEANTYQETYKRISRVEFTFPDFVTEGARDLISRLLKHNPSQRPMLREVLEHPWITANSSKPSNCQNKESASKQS

Aurora kinase B [3] = molecular target: T2, Aurora kinase B (Homo sapiens, UniProt Q96GD4); experiment: Binding affinity to Aurora kinase B catalytic domain by competition binding assay
T2 sequence (Q96GD4 whole entry, the tested form may be a part): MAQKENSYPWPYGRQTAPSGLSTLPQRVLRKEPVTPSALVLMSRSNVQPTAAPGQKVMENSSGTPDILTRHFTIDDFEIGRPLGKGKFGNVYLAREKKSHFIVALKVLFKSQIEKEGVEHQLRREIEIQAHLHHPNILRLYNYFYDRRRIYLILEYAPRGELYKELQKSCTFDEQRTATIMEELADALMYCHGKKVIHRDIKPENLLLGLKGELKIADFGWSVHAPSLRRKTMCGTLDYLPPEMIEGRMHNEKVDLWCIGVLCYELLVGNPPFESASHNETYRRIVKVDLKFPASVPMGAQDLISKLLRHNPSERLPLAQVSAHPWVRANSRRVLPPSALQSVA

Aurora kinase B [4] = molecular target: T2, Aurora kinase B; experiment: Inhibition of Aurora kinase B-mediated histone H3 Ser10 phosphorylation in human HCT116 cells after 2 hrs by sandwich ELISA; format: cell-based, HCT-116
Summary of the method: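 HCT-116 cells seeded 4 × 10⁴/well, 4-6 h at 37 °C, then arrested overnight (16-18 h) with nocodazole at 66 ng/mL final. Treated 2 h with nine-point 3-fold dilutions in DMSO; lysed with phosphatase inhibitor, phospho-H3 (Ser10) sandwich ELISA read at 450 nm. IC50 = 50% inhibition of phosphorylation; duplicate runs averaged.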

HCT-116 [5] = experiment: Antiproliferative activity against human HCT116 cells after 72 hrs by BrdU-based ELISA; format: functional, cell-based; details: HCT-116, 72 h
Summary of the method: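 HCT-116 cells in McCoy's 5A with 10% FBS and pen/strep, seeded 800 cells/well, left overnight at 37 °C, 5% CO2. Nine-point 3-fold serial dilutions in DMSO added for 72 h; BrdU colorimetric ELISA read at 450 and 690 nm. IC50 is the concentration halving proliferation; duplicate runs averaged.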

Aurora kinase A [6] = molecular target: T1, Aurora kinase A; experiment: Inhibition of Aurora kinase A autophosphorylation in human HEK293 cells after 2 hrs by phosphor antibody readout assay; format: cell-based
[7] = Clearance in Sprague-Dawley rat at 1 mg/kg, iv administered using PEG400/water as vehicle; format: ADME, organism-based; design: dose 1 mg/kg, route intravenous; details: in vivo
Summary of the method: (§1)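 SD rats fasted overnight, given 1 mg/kg iv in PEG400/water (3:1, v/v); three per arm. Blood into K3 EDTA at 5, 15, 30 min, 1, 2, 4, 6, 24 h, spun at 4 °C; plasma extracted with six volumes acetonitrile plus internal standard and quantified by LC-MS/MS (C8 column, formic acid/ACN gradient).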

[8] = Clearance in athymic Nu/Nu rat at 3 mg/kg, iv administered using TPPW as vehicle; format: ADME, organism-based; design: dose 3 mg/kg, route intravenous; details: in vivo
Summary of the method: (§2)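 Plasma from K3 EDTA blood at 5, 15, 30 min, 1, 2, 4, 6, 24 h; acetonitrile extraction with internal standard, LC-MS/MS on C8 column, 5-95% ACN gradient with 0.05% formic acid.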

[9] = Clearance in athymic Nu/Nu rat at 10 mg/kg, iv administered using TPPW as vehicle; format: ADME, organism-based; design: dose 10 mg/kg, route intravenous; details: in vivo; summary of the method: as §2
[10] = Clearance in athymic Nu/Nu rat at 30 mg/kg, iv administered using TPPW as vehicle; format: ADME, organism-based; design: dose 30 mg/kg, route intravenous; details: in vivo; summary of the method: as §2
[11] = Volume of distribution in Sprague-Dawley rat at 1 mg/kg, iv administered using PEG400/water as vehicle; format: ADME, organism-based; design: dose 1 mg/kg, route intravenous; details: in vivo; summary of the method: as §1
[12] = Volume of distribution in Nu/Nu rat at 3 mg/kg, iv administered using TPPW as vehicle; format: ADME, organism-based; design: dose 3 mg/kg, route intravenous; details: in vivo; summary of the method: as §2
[13] = Volume of distribution in Nu/Nu rat at 10 mg/kg, iv administered using TPPW as vehicle; format: ADME, organism-based; design: dose 10 mg/kg, route intravenous; details: in vivo; summary of the method: as §2
[14] = Volume of distribution in Nu/Nu rat at 30 mg/kg, iv administered using TPPW as vehicle; format: ADME, organism-based; design: dose 30 mg/kg, route intravenous; details: in vivo; summary of the method: as §2
[15] = AUC (0 to infinity) in Sprague-Dawley rat at 1 mg/kg, iv administered using PEG400/water as vehicle; format: ADME, organism-based; design: time infinity, dose 1 mg/kg, route intravenous; details: plasma; summary of the method: as §1
[16] = AUC (0 to infinity) in Nu/Nu rat at 3 mg/kg, iv administered using TPPW as vehicle; format: ADME, organism-based; design: time infinity, dose 3 mg/kg, route intravenous; details: plasma; summary of the method: as §2
[17] = AUC (0 to infinity) in Nu/Nu rat at 10 mg/kg, iv administered using TPPW as vehicle; format: ADME, organism-based; design: time infinity, dose 10 mg/kg, route intravenous; details: plasma; summary of the method: as §2
[18] = AUC (0 to infinity) in Nu/Nu rat at 30 mg/kg, iv administered using TPPW as vehicle; format: ADME, organism-based; design: time infinity, dose 30 mg/kg, route intravenous; details: plasma; summary of the method: as §2
[19] = Half life in Sprague-Dawley rat at 1 mg/kg, iv administered using PEG400/water as vehicle; format: ADME, organism-based; design: dose 1 mg/kg, route intravenous; details: in vivo; summary of the method: as §1
[20] = Half life in Nu/Nu rat at 3 mg/kg, iv administered using TPPW as vehicle; format: ADME, organism-based; design: dose 3 mg/kg, route intravenous; details: in vivo; summary of the method: as §2
[21] = Half life in Nu/Nu rat at 10 mg/kg, iv administered using TPPW as vehicle; format: ADME, organism-based; design: dose 10 mg/kg, route intravenous; details: in vivo; summary of the method: as §2
[22] = Half life in Nu/Nu rat at 30 mg/kg, iv administered using TPPW as vehicle; format: ADME, organism-based; design: dose 30 mg/kg, route intravenous; details: in vivo; summary of the method: as §2
Aurora kinase B [23] = molecular target: T2, Aurora kinase B; experiment: Inhibition of Aurora kinase B in human HCT116 cells assessed as induction of 8N polyploidy; format: cell-based; details: HCT-116
HCT-116 [24] = experiment: Antitumor activity against human HCT116 cells xenografted in athymic nude rat assessed as tumor growth inhibition at 10 mg/kg, iv administered every other day from day 10 post tumor-injection for 3 weeks relative to vehicle treated control; format: functional; details: read-out: TGI
Summary of the method: (§3)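 Subcutaneous flank HCT-116 xenografts in nude rats; at Day 1 groups of 10 with mean tumor 301-306 mm³. Tail-vein iv in TPPW (2% Tween-80, 5% propylene glycol, 10% PG-400, 83% water) at 10 mL/kg, weight-adjusted: days 1,3,5,8,10,12,15,17,19 or days 1-4, 8-11, 15-18. Irinotecan control 100 mg/kg ip weekly ×3.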

HCT-116 [25] = experiment: Antitumor activity against human HCT116 cells xenografted in athymic nude rat assessed as tumor growth inhibition at 20 mg/kg, iv administered every other day from day 10 post tumor-injection for 3 weeks relative to vehicle treated control; format: functional; details: read-out: TGI; summary of the method: as §3
HCT-116 [26] = experiment: Antitumor activity against human HCT116 cells xenografted in athymic nude rat assessed as tumor stasis at 10 to 20 mg/kg, iv administered every other day from day 10 post tumor-injection for 3 weeks measured upto 40 days; format: functional, organism-based
Summary of the method: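 HCT-116 flank xenografts in nude rats, groups of 10 at mean 301-306 mm³; iv tail-vein dosing in TPPW at 10 mL/kg on days 1,3,5,8,10,12,15,17,19; tumors followed after dosing stopped, study ending day 42 or day 60.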

Rattus norvegicus [27] = experiment: Toxicity in athymic nude rat bearing human HCT116 cells assessed body weight loss at 40 mg/kg, iv administered every other day from day 10 post tumor-injection for 3 weeks; format: organism-based, HCT-116; design: dose 40 mg/kg, route intravenous; details: in vivo, 504 h; summary of the method: as §3
Rattus norvegicus [28] = experiment: Toxicity in athymic nude rat bearing human HCT116 cells assessed body weight loss up to 20 mg/kg, iv administered every other day from day 10 post tumor-injection for 3 weeks; format: organism-based, HCT-116; design: dose 20 mg/kg, route intravenous; details: in vivo, 504 h; summary of the method: as §3
HCT-116 [29] = experiment: Antitumor activity against human HCT116 cells xenografted in athymic nude rat assessed as tumor growth inhibition at 5 mg/kg, iv administered QD for 4 days per week followed by 3 days off per week for 3 weeks; format: functional, organism-based; design: dose 5 mg/kg; summary of the method: as §3
HCT-116 [30] = experiment: Antitumor activity against human HCT116 cells xenografted in athymic nude rat assessed as tumor growth inhibition at 10 mg/kg, iv administered QD for 4 days per week followed by 3 days off per week for 3 weeks; format: functional, organism-based; design: dose 10 mg/kg; summary of the method: as §3
Rattus norvegicus [31] = experiment: Toxicity in athymic nude rat bearing human HCT116 cells assessed as adverse effects at 5 to 10 mg/kg, iv administered QD for 4 days per week followed by 3 days off per week for 3 weeks; format: organism-based, HCT-116; design: dose 5-10 mg/kg, route intravenous; details: in vivo; summary of the method: as §3
Aurora kinase C = molecular target: T3, Aurora kinase C (Homo sapiens, UniProt Q9UQB9); experiment: Binding affinity to Aurora kinase C
T3 sequence (Q9UQB9 whole entry): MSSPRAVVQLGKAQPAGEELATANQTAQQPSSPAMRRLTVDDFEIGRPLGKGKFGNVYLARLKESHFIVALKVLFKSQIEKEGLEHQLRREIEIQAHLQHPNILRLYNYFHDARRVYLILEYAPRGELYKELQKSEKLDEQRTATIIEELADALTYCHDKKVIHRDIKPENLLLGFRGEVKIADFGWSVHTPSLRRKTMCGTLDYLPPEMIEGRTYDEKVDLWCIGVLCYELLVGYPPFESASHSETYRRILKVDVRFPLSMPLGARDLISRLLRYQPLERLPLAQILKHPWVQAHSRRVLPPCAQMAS

fraction unbound [1]: 0.01
Kd (Aurora kinase A [2]): 9.3 nM
Kd (Aurora kinase B [3]): 1.9 nM
IC50 (Aurora kinase B [4]): 3 nM
IC50 (HCT-116 [5]): 2.3 nM
IC50 (Aurora kinase A [6]): 2 nM
clearance [7]: 16.9 mL/min/kg
clearance [8]: 27.9 mL/min/kg
clearance [9]: 20.7 mL/min/kg
clearance [10]: 14.7 mL/min/kg
Vd [11]: 3.49 L/kg
Vd [12]: 1 L/kg
Vd [13]: 1.1 L/kg
Vd [14]: 0.84 L/kg
AUC(0-inf) [15]: 1.8 µM·h
AUC(0-inf) [16]: 3.2 µM·h
AUC(0-inf) [17]: 14.6 µM·h
AUC(0-inf) [18]: 62.5 µM·h
half-life [19]: 9.4 h
half-life [20]: 1.5 h
half-life [21]: 3.8 h
half-life [22]: 3.4 h
inhibition (Aurora kinase B [23]): Dose-dependent effect
Kd (Aurora kinase C): < 10 nM
Structure (SMILES): Cc1cc(Nc2nc(Sc3ccc(NC(=O)CN4CC[C@@H](C(=O)NC5CCCC5)C4)cc3)nn3cccc23)n[nH]1
inhibition in vivo at 10 mg/kg (HCT-116 [24]): 77%
inhibition in vivo at 20 mg/kg (HCT-116 [25]): 82%
Activity (HCT-116 [26]): Active
Activity (Rattus norvegicus [27]): > 10%
Activity (Rattus norvegicus [28]): Non-toxic
TGI (HCT-116 [29]): Active
TGI (HCT-116 [30]): Active
Activity (Rattus norvegicus [31]): Non-toxic

Kd (Aurora kinase A [2]): 5.6 nM
Kd (Aurora kinase B [3]): 3.1 nM
IC50 (Aurora kinase B [4]): 6.2 nM
IC50 (HCT-116 [5]): 1 nM
clearance [7]: 48 mL/min/kg
Structure (SMILES): Cc1cc(Nc2nc(Sc3ccc(NC(=O)CN4CC[C@@H](C(=O)NC(C)(C)C)C4)cc3)nn3cccc23)n[nH]1

Kd (Aurora kinase A [2]): 2.5 nM
Kd (Aurora kinase B [3]): 2.2 nM
IC50 (Aurora kinase B [4]): 7 nM
IC50 (HCT-116 [5]): 0.9 nM
clearance [7]: 35 mL/min/kg
Structure (SMILES): Cc1cc(Nc2nc(Sc3ccc(NC(=O)CN4CC[C@@H](C(=O)NCC(F)(F)F)C4)cc3)nn3cccc23)n[nH]1
